According to ChEMBL document CHEMBL1133101, “7-Methyl-6,7,8,9,14,15-hexahydro-5H-benz[d]indolo[2,3-g]azecine: a new heterocyclic system and a new lead compound for dopamine receptor antagonists” (J Med Chem, 2000):

Tests used:
[1] = biological target: T1, Adrenergic receptor alpha-1 (Homo sapiens, UniProt P35348+P25100+P35368); assay: Binding affinity against Alpha-1 adrenergic receptor; assay type: protein assay
T1 sequence (P35348 whole entry): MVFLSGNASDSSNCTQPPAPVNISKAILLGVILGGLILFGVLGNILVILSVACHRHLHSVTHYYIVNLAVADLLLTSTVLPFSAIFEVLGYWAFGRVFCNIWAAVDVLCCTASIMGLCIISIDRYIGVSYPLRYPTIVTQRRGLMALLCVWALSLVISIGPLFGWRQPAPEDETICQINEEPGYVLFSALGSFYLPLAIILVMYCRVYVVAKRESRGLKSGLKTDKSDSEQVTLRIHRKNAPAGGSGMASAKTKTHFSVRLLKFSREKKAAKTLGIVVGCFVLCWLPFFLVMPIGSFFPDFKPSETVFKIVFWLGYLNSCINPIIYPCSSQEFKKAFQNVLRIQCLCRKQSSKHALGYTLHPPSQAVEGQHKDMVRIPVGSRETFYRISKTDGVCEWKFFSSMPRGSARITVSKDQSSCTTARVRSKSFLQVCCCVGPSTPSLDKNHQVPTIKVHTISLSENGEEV
T1 sequence (P25100 whole entry): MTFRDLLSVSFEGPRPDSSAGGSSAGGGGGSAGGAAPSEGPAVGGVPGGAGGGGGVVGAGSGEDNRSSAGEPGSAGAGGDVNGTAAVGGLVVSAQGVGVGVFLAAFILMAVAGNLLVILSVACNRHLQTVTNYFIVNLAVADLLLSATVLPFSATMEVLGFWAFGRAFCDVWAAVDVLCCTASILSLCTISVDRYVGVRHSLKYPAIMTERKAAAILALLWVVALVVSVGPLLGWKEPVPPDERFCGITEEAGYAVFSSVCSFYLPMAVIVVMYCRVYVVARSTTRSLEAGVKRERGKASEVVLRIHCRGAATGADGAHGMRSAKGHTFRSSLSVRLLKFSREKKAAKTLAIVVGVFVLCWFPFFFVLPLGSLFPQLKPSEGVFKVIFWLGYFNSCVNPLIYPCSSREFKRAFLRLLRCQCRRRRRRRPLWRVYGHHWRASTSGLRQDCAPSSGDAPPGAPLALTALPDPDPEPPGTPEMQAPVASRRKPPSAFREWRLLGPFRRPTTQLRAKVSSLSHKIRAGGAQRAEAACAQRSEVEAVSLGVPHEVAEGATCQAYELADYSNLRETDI
T1 sequence (P35368 whole entry): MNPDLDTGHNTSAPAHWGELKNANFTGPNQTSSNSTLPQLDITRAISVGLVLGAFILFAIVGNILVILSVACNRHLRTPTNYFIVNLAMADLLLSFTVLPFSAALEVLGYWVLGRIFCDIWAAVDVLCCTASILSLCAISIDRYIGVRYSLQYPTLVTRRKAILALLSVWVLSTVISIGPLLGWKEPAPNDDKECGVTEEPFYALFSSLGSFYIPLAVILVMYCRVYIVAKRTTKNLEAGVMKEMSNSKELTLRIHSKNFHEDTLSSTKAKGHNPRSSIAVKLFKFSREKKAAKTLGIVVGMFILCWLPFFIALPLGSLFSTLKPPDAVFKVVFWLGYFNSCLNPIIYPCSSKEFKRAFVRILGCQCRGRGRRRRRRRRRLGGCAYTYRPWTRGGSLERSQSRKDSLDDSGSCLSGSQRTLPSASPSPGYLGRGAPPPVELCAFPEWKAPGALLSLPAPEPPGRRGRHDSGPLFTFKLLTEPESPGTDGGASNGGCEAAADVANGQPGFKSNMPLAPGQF

[2] = biological target: Neuronal acetylcholine receptor (Rattus norvegicus) (UniProt P04757+P09483+P12389+P12390+P12392+P43144+Q9JLB5+P12391+P43143+P20420+Q05941); assay: % Decrease of Nicotinic acetylcholine receptor-bound radioactivity using cytisine as a radioligand.; assay type: protein-complex assay; design: scale not given: the % may be the effect or the level left
In short: (§1)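 Preliminary screen of receptors isolated from rat or pig tissues, run with minor changes to standard procedures. Each compound was tested at a single fixed concentration for each receptor. The read-out was the percent decrease in binding of the named radioligand.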

[3] = biological target: T2, Muscarinic acetylcholine receptor M1 (Homo sapiens) (UniProt P11229); assay: Percent decrease of Muscarinic acetylcholine receptor M1 binding using pirenzepine; design: scale not given: the % may be the effect or the level left; in short: as §1
T2 sequence (whole entry): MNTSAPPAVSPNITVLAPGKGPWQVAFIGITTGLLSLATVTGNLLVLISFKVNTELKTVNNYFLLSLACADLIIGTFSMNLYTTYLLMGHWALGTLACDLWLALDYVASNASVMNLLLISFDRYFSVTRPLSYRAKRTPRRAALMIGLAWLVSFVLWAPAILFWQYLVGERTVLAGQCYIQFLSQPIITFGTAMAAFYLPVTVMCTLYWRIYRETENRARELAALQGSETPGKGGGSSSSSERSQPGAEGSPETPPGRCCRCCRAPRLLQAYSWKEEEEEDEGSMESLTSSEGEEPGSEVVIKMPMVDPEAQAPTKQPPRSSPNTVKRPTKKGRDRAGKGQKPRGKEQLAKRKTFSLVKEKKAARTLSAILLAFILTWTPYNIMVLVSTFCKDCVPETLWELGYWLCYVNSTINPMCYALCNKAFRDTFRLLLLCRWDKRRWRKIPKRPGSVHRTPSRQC

[4] = biological target: Sulfonylurea receptors; K-ATP channels (Homo sapiens) (UniProt Q14654+O60706+Q09428+Q15842); assay: Percent inhibition of glibenclamide binding to K+ channel; assay type: protein-complex assay; design: concentration or dose not given beside the values; in short: as §1
[5] = biological target: GABA-A receptor; anion channel (Homo sapiens) (UniProt P14867+P47870+P18507+P28472+P48169+Q99928+Q9UN88+P34903+O00591+O14764+Q8N1C3+P18505+P78334+P47869+P31644+Q16445); assay: Displacement of muscimol from GABA-A receptor; assay type: protein-complex assay; in short: as §1
[6] = Percent decrease in Bradykinin receptor binding; design: concentration or dose not given beside the values; in short: as §1
[7] = biological target: Sodium-dependent serotonin transporter (Homo sapiens) (UniProt P31645); assay: % Decrease of 5-HT carrier-receptor -bound radioactivity using paroxetine as a radioligand.; design: concentration or dose not given beside the values; in short: as §1
[8] = biological target: Serotonin 2 (5-HT2) receptor (Rattus norvegicus) (UniProt P30994+P08909+P14842); assay: Percent decrease in 5-hydroxytryptamine 2 receptor binding using ketanserin; assay type: protein assay; design: scale not given: the % may be the effect or the level left; in short: as §1
[9] = biological target: D(2) dopamine receptor (Rattus norvegicus) (UniProt P61169); assay: Percent decrease in Dopamine receptor D2 binding using spiperone; design: scale not given: the % may be the effect or the level left; in short: as §1
[10] = biological target: T3, Adenosine receptor A1 (Homo sapiens) (UniProt P30542); assay: Percent decrease in adenosine-A1-receptor binding using CPDPX; design: scale not given: the % may be the effect or the level left; in short: as §1
T3 sequence (whole entry): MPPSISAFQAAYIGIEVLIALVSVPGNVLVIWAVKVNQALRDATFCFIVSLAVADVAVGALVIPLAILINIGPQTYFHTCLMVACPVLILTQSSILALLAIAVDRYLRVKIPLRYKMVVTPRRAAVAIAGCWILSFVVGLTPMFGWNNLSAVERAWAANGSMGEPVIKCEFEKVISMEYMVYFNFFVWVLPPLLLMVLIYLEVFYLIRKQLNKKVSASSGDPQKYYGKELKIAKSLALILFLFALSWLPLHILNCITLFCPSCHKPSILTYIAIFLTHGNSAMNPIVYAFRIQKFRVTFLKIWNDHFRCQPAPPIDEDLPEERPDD

Chain of Sodium-dependent serotonin transporter (Homo sapiens) (P31645 whole entry, looked up): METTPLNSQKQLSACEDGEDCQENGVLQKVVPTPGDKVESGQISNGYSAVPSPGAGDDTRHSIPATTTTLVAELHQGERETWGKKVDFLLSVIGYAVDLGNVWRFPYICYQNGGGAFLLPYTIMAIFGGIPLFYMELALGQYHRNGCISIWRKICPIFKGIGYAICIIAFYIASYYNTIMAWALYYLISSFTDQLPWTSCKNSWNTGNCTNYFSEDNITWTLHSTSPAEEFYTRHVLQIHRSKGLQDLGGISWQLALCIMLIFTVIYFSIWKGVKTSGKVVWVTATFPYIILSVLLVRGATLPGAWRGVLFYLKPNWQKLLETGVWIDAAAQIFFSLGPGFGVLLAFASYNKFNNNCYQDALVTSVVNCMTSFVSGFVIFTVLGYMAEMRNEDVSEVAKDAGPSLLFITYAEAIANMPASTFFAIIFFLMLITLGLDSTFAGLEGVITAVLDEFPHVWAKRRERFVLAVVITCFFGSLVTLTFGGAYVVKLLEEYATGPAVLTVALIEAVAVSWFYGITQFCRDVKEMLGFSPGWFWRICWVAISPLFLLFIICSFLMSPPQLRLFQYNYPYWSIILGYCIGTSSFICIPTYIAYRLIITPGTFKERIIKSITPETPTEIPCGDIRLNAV
Chain of D(2) dopamine receptor (Rattus norvegicus) (P61169 whole entry): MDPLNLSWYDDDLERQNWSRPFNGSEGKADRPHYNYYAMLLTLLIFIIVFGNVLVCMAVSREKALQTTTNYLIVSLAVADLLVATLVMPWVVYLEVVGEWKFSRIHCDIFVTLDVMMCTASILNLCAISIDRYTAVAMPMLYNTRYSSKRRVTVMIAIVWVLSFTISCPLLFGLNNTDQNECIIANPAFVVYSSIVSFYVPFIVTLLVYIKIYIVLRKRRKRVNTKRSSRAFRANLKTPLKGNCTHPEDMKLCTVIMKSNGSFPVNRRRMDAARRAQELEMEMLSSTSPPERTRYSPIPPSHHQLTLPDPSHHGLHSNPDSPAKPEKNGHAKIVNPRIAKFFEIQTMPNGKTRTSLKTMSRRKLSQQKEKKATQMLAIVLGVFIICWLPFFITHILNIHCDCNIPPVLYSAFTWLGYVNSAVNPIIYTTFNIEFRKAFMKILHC
Chain of Serotonin 2 (5-HT2) receptor (Rattus norvegicus) (P08909 whole entry, looked up): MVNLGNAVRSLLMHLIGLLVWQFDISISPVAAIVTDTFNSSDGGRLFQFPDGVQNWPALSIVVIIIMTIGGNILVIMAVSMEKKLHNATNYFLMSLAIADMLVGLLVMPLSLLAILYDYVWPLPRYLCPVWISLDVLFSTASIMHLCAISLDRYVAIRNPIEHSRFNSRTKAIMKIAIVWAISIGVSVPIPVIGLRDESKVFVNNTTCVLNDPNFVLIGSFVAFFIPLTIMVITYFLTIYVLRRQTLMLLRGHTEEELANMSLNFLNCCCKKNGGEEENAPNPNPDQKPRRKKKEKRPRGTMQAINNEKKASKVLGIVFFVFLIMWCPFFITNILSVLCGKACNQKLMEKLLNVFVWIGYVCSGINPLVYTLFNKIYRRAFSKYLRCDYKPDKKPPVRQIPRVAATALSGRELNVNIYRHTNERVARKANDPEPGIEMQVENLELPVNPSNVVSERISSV
Chain of Serotonin 2 (5-HT2) receptor (Rattus norvegicus) (P14842 whole entry, looked up): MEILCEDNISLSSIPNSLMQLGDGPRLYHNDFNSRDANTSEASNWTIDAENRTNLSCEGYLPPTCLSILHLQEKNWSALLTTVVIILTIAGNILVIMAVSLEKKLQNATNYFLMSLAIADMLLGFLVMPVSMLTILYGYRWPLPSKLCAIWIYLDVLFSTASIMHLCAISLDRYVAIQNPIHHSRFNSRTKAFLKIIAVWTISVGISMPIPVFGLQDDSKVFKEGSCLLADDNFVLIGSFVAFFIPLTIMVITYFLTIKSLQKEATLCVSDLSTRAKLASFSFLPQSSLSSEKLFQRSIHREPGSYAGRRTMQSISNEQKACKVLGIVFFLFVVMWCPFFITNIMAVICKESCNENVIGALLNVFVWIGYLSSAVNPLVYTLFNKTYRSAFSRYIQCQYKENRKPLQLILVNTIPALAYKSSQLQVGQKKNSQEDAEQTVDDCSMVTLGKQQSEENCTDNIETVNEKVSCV
Chain of Serotonin 2 (5-HT2) receptor (Rattus norvegicus) (P30994 whole entry, looked up): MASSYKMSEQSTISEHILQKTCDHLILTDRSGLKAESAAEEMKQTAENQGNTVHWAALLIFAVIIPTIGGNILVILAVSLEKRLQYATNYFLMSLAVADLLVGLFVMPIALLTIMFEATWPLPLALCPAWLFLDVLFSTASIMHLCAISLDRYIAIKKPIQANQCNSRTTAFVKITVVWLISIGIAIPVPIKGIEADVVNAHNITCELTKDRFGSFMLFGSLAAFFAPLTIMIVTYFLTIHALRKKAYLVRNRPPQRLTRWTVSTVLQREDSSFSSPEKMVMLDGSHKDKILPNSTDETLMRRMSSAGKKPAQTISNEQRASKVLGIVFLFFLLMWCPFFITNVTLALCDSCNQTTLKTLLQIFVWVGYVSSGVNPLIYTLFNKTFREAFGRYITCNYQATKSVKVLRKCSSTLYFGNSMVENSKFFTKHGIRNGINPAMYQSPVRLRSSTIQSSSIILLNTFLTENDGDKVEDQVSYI

SMILES: CN1CCc2ccccc2Cc2[nH]c3ccccc3c2CC1
- Ki [1]: 11 nM
- Activity [2]: -3%
- Activity [3]: -9%
- Activity [4]: 10%
- Activity [5]: -9%
- Activity [6]: -2%
- Activity [7]: -8%

SMILES: c1ccc2c3c([nH]c2c1)C1c2[nH]c4ccccc4c2CCN1CC3
- Ki [1]: 76 nM
- Activity [2]: 1%
- Activity [8]: -52%
- Activity [9]: -51%
- Activity [3]: -18%
- Activity [4]: 7%
- Activity [10]: 17%
- Activity [5]: 5%
- Activity [6]: 2%
- Activity [7]: -45%

SMILES: c1ccc2c(c1)CCN1CCc3c([nH]c4ccccc34)C21 (configuration not stated)
- Ki [1]: 79 nM
- Activity [2]: 0%
- Activity [8]: -41%
- Activity [9]: -19%
- Activity [3]: -22%
- Activity [4]: 12%
- Activity [10]: 13%
- Activity [5]: -17%
- Activity [6]: -2%
- Activity [7]: -32%

SMILES: COc1cc2c(cc1OC)C1c3[nH]c4ccccc4c3CCN1CC2 (configuration not stated)
- Ki [1]: 17 nM
- Activity [2]: -4%
- Activity [8]: -32%
- Activity [9]: -11%
- Activity [3]: -11%
- Activity [4]: 11%
- Activity [10]: 26%
- Activity [5]: -26%
- Activity [6]: 9%
- Activity [7]: -8%
